System: Human immunodeficiency virus 1
Assay: Antiviral activity against R5-tropic HIV1 subtype B BaL infected in human TZM-bl cells assessed as viral inhibition pre-incubated for 30 mins prior to infection measured after 48 hrs by luciferase assay
Type: functional, organism-based
Conditions: Human immunodeficiency virus 1, BaL, TZM-bl
In short: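 TZM-bl cells (10^4/well at 10^5 cells/mL, medium with 30 µg/mL DEAE dextran) pre-incubated with serial compound dilutions 30 min at 37 °C, 5% CO2. Then infected with 200 TCID50 HIV-1 BaL and incubated 48 h. Luciferase read-out expressed as % inhibition vs untreated controls. EC50 from non-linear regression. Triplicate wells, ≥3 independent experiments.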

Row | SMILES | EC50 [nM]
1 | COC(=O)/C=C/c1cc(C)c(Nc2ccc(F)c(Nc3ccc(F)cc3)n2)c(C)c1 | 84
2 | Cc1cc(C#N)cc(C)c1Nc1ncc(F)c(Nc2ccc(C#N)cc2)n1 | 2.8
3 | Cc1cc(/C=C/C#N)ccc1Nc1ccc(F)c(Nc2ccc(Cl)cc2)n1 | 63
4 | COC(=O)/C=C/c1cc(C)c(Nc2ccc(F)c(Nc3ccc(C#N)cc3)n2)c(C)c1 | 4.4
5 | Cc1cc(C)c(Nc2ccnc(Nc3ccc(C#N)cc3)n2)c(C)c1 [DAPIVIRINE] | 1.4
6 | COC(=O)/C=C/c1cc(C)c(Nc2ccc(F)c(Nc3ccc(Cl)cc3)n2)c(C)c1 | 53
7 | Cc1cc(/C=C/C#N)ccc1Nc1ccc(F)c(Nc2ccc(C#N)cc2)n1 (mixture of isomers) | 11
8 | Cc1cc(/C=C/C#N)ccc1Nc1ccc(F)c(Nc2ccc(F)cc2)n1 | 400
9 | Cc1cc(/C=C/C#N)cc(C)c1Nc1ccc(F)c(Nc2ccc(C#N)cc2)c1 (mixture of isomers) | 4.5
10 | Cc1cc(/C=C/C#N)cc(C)c1Nc1ccc(F)c(Nc2ccc(/C=C/C#N)cc2)n1 | 4.6
11 | Cc1cc(/C=C/C#N)cc(F)c1Nc1ccc(F)c(Nc2ccc(C#N)cc2)n1 | 1
12 | Cc1cc(C#N)cc(F)c1Nc1ccc(F)c(Nc2ccc(C#N)cc2)n1 | 8.8
13 | COC(=O)c1ccc(Nc2nc(Nc3c(C)cc(/C=C/C#N)cc3C)ccc2F)cc1 | 23
14 | Cc1cc(C)c(Oc2ccc(F)c(Nc3ccc(C#N)cc3)n2)c(C)c1 | 8.6
15 | N#C/C=C/c1cc(F)c(Nc2ccc(F)c(Nc3ccc(C#N)cc3)n2)c(F)c1 (mixture of isomers) | 3.3
16 | Cc1cc(/C=C/C#N)cc(C)c1Nc1ncc(F)c(Nc2ccc(C#N)cc2)n1 (mixture of isomers) | 0.9

Row | SMILES | EC50 [nM]
17 | Cc1cc(C)c(Nc2cccc(Nc3ccc(C#N)cc3)n2)c(C)c1 | 30
18 | Cc1cc(/C=C/C#N)cc(C)c1Nc1ccc(F)c(Nc2ccc(C#N)cc2)n1 | 1.5
19 | Cc1cc(/C=C/C#N)cc(C)c1Nc1cccc(Nc2ccc(C#N)cc2)n1 (mixture of isomers) | 3.5
20 | Cc1cc(C#N)cc(C)c1Nc1ccc(F)c(Nc2ccc(Cl)cc2)n1 | 15
21 | Cc1cc(/C=C/C#N)cc(F)c1Nc1cccc(Nc2ccc(C#N)cc2)n1 (mixture of isomers) | 5.5
22 | Cc1cc(C)c(Nc2ccc(F)c(Nc3ccc(C#N)cc3)n2)c(C)c1 | 8.3
23 | N#C/C=C/c1ccc(Nc2ccc(F)c(Nc3ccc(C#N)cc3)n2)cc1 (mixture of isomers) | 480
24 | Cc1cc(C#N)cc(C)c1Nc1ccc(F)c(Nc2ccc(F)cc2)n1 | 51
25 | Cc1cc(C#N)cc(C)c1Nc1ccc(F)c(Nc2ccc(C#N)cc2)n1 | 4.7
26 | Cc1cc(/C=C/C#N)cc(C)c1Nc1ccc(F)c(Nc2ccc(Cl)cc2)n1 (mixture of isomers) | 6.3
27 | Cc1ccc(Oc2ccc(F)c(Nc3ccc(C#N)cc3)n2)cc1 | 260
28 | Cc1cc(/C=C/C#N)cc(F)c1Nc1ccc(F)c(Nc2ccc(C#N)cc2)c1 (mixture of isomers) | 11
29 | Cc1cc(/C=C/C#N)cc(C)c1Nc1ccnc(Nc2ccc(C#N)cc2)n1 [RILPIVIRINE] | 0.72
30 | Cc1cc(/C=C/C#N)ccc1Nc1ccc(F)c(Nc2ccc(C#N)cc2)c1 (mixture of isomers) | 58
31 | Cc1cc(/C=C/C#N)cc(C)c1Nc1ccc(F)c(Nc2ccc(F)cc2)n1 (mixture of isomers) | 6.2
32 | Cc1cc(C#N)cc(C)c1Nc1cccc(Nc2ccc(C#N)cc2)n1 | 25

Same assay, conditions: tzm-bl

Row | SMILES | EC50 [nM]
33 | Cc1cc(/C=C/C#N)cc(C)c1Nc1ccc(F)c(Nc2ccc(C#N)cc2)n1 | 1.6

System: not listed separately
Assay: Selectivity index, ratio of CC50 for human TZM-bl cells to EC50 for R5-tropic HIV1 subtype B BaL infected in human TZM-bl cells
Type: toxicity, cell-based
Conditions: TZM-bl cells, read-out: Selectivity Index

Row | SMILES | selectivity ratio
34 | COC(=O)/C=C/c1cc(C)c(Nc2ccc(F)c(Nc3ccc(F)cc3)n2)c(C)c1 | 610
35 | Cc1cc(C#N)cc(C)c1Nc1ncc(F)c(Nc2ccc(C#N)cc2)n1 | > 36000
36 | Cc1cc(/C=C/C#N)ccc1Nc1ccc(F)c(Nc2ccc(Cl)cc2)n1 | 380
37 | COC(=O)/C=C/c1cc(C)c(Nc2ccc(F)c(Nc3ccc(C#N)cc3)n2)c(C)c1 | 13000
38 | Cc1cc(C)c(Nc2ccnc(Nc3ccc(C#N)cc3)n2)c(C)c1 [DAPIVIRINE] | 2000
39 | COC(=O)/C=C/c1cc(C)c(Nc2ccc(F)c(Nc3ccc(Cl)cc3)n2)c(C)c1 | 950
40 | Cc1cc(/C=C/C#N)ccc1Nc1ccc(F)c(Nc2ccc(C#N)cc2)n1 (mixture of isomers) | 24000
41 | Cc1cc(/C=C/C#N)ccc1Nc1ccc(F)c(Nc2ccc(F)cc2)n1 | 210
42 | Cc1cc(/C=C/C#N)cc(C)c1Nc1ccc(F)c(Nc2ccc(C#N)cc2)c1 (mixture of isomers) | 7400
43 | Cc1cc(/C=C/C#N)cc(C)c1Nc1ccc(F)c(Nc2ccc(/C=C/C#N)cc2)n1 | 19000
44 | Cc1cc(/C=C/C#N)cc(F)c1Nc1ccc(F)c(Nc2ccc(C#N)cc2)n1 | > 100000
45 | Cc1cc(C#N)cc(F)c1Nc1ccc(F)c(Nc2ccc(C#N)cc2)n1 | 4600
46 | COC(=O)c1ccc(Nc2nc(Nc3c(C)cc(/C=C/C#N)cc3C)ccc2F)cc1 | 2100
47 | Cc1cc(C)c(Oc2ccc(F)c(Nc3ccc(C#N)cc3)n2)c(C)c1 | 6400
48 | N#C/C=C/c1cc(F)c(Nc2ccc(F)c(Nc3ccc(C#N)cc3)n2)c(F)c1 (mixture of isomers) | 4600
49 | Cc1cc(/C=C/C#N)cc(C)c1Nc1ncc(F)c(Nc2ccc(C#N)cc2)n1 (mixture of isomers) | > 42000

Row | SMILES | selectivity ratio
50 | Cc1cc(C)c(Nc2cccc(Nc3ccc(C#N)cc3)n2)c(C)c1 | 1400
51 | Cc1cc(/C=C/C#N)cc(C)c1Nc1ccc(F)c(Nc2ccc(C#N)cc2)n1 | 62500
52 | Cc1cc(/C=C/C#N)cc(C)c1Nc1cccc(Nc2ccc(C#N)cc2)n1 (mixture of isomers) | 11000
53 | Cc1cc(C#N)cc(C)c1Nc1ccc(F)c(Nc2ccc(Cl)cc2)n1 | 2000
54 | Cc1cc(/C=C/C#N)cc(F)c1Nc1cccc(Nc2ccc(C#N)cc2)n1 (mixture of isomers) | 5500
55 | Cc1cc(C)c(Nc2ccc(F)c(Nc3ccc(C#N)cc3)n2)c(C)c1 | 2000
56 | N#C/C=C/c1ccc(Nc2ccc(F)c(Nc3ccc(C#N)cc3)n2)cc1 (mixture of isomers) | 14
57 | Cc1cc(C#N)cc(C)c1Nc1ccc(F)c(Nc2ccc(F)cc2)n1 | 830
58 | Cc1cc(C#N)cc(C)c1Nc1ccc(F)c(Nc2ccc(C#N)cc2)n1 | 7100
59 | Cc1cc(/C=C/C#N)cc(C)c1Nc1ccc(F)c(Nc2ccc(Cl)cc2)n1 (mixture of isomers) | 6600
60 | Cc1ccc(Oc2ccc(F)c(Nc3ccc(C#N)cc3)n2)cc1 | 390
61 | Cc1cc(/C=C/C#N)cc(F)c1Nc1ccc(F)c(Nc2ccc(C#N)cc2)c1 (mixture of isomers) | 6100
62 | Cc1cc(/C=C/C#N)cc(C)c1Nc1ccnc(Nc2ccc(C#N)cc2)n1 [RILPIVIRINE] | 10700
63 | Cc1cc(/C=C/C#N)ccc1Nc1ccc(F)c(Nc2ccc(C#N)cc2)c1 (mixture of isomers) | 89
64 | Cc1cc(/C=C/C#N)cc(C)c1Nc1ccc(F)c(Nc2ccc(F)cc2)n1 (mixture of isomers) | 8100
65 | Cc1cc(C#N)cc(C)c1Nc1cccc(Nc2ccc(C#N)cc2)n1 | 930

Same assay, conditions: tzm-bl

Row | SMILES | Selectivity Index
66 | Cc1cc(/C=C/C#N)cc(C)c1Nc1ccc(F)c(Nc2ccc(C#N)cc2)n1 | 37500

System: Human immunodeficiency virus 1
Assay: Antiviral activity against nevirapine resistant R5-tropic HIV1 subtype C VI829 expressing reverse transcriptase Y181C mutant infected in human TZM-bl cells assessed as viral inhibition pre-incubated for 30 mins prior to infection measured after 48 hrs by luciferase assay
Type: functional, organism-based
Conditions: Human immunodeficiency virus 1, VI829, TZM-bl
In short: (§1)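 TZM-bl cells (10^4 per well, at 10^5 cells/mL in medium with 30μg/mL DEAE dextran) pre-incubated with serial compound dilutions, then infected with 200 TCID50 of resistant HIV-1; luciferase read after 48 h. Inhibition expressed as % of untreated controls; EC50 by non-linear regression. Triplicate wells, at least three independent experiments.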

Row | SMILES | EC50 [nM]
67 | Cc1cc(C)c(Nc2ccnc(Nc3ccc(C#N)cc3)n2)c(C)c1 [DAPIVIRINE] | 11
68 | Cc1cc(/C=C/C#N)cc(F)c1Nc1ccc(F)c(Nc2ccc(C#N)cc2)n1 | 25
69 | Cc1cc(/C=C/C#N)cc(C)c1Nc1ccc(F)c(Nc2ccc(C#N)cc2)n1 | 8.1
70 | Cc1cc(/C=C/C#N)cc(C)c1Nc1cccc(Nc2ccc(C#N)cc2)n1 (mixture of isomers) | 91
71 | Cc1cc(/C=C/C#N)cc(F)c1Nc1cccc(Nc2ccc(C#N)cc2)n1 (mixture of isomers) | 255
72 | Cc1cc(C)c(Nc2ccc(F)c(Nc3ccc(C#N)cc3)n2)c(C)c1 | 130
73 | Cc1cc(C#N)cc(C)c1Nc1ccc(F)c(Nc2ccc(C#N)cc2)n1 | 91
74 | Cc1cc(/C=C/C#N)cc(C)c1Nc1ccnc(Nc2ccc(C#N)cc2)n1 [RILPIVIRINE] | 2.5
75 | Cc1cc(C#N)cc(C)c1Nc1cccc(Nc2ccc(C#N)cc2)n1 | 1500

System: Human immunodeficiency virus 1
Assay: Antiviral activity against HIV1 NL4.3 expressing reverse transcriptase K103N mutant infected in human TZM-bl cells assessed as viral inhibition pre-incubated for 30 mins prior to infection measured after 48 hrs by luciferase assay
Type: functional, organism-based
Conditions: Human immunodeficiency virus 1, NL4.3, TZM-bl
In short: as §1

Row | SMILES | EC50 [nM]
76 | Cc1cc(C)c(Nc2ccnc(Nc3ccc(C#N)cc3)n2)c(C)c1 [DAPIVIRINE] | 2.8
77 | Cc1cc(/C=C/C#N)cc(F)c1Nc1ccc(F)c(Nc2ccc(C#N)cc2)n1 | 36
78 | Cc1cc(/C=C/C#N)cc(C)c1Nc1ccc(F)c(Nc2ccc(C#N)cc2)n1 | 7.8
79 | Cc1cc(/C=C/C#N)cc(C)c1Nc1ccnc(Nc2ccc(C#N)cc2)n1 [RILPIVIRINE] | 0.7

System: Human immunodeficiency virus 1
Assay: Antiviral activity against HIV1 NL4.3 expressing reverse transcriptase K103N-Y181C mutant infected in human TZM-bl cells assessed as viral inhibition pre-incubated for 30 mins prior to infection measured after 48 hrs by luciferase assay
Type: functional, organism-based
Conditions: Human immunodeficiency virus 1, NL4.3, TZM-bl
In short: as §1

Row | SMILES | EC50 [nM]
80 | Cc1cc(C)c(Nc2ccnc(Nc3ccc(C#N)cc3)n2)c(C)c1 [DAPIVIRINE] | 92
81 | Cc1cc(/C=C/C#N)cc(F)c1Nc1ccc(F)c(Nc2ccc(C#N)cc2)n1 | > 1000
82 | Cc1cc(/C=C/C#N)cc(C)c1Nc1ccc(F)c(Nc2ccc(C#N)cc2)n1 | 554
83 | Cc1cc(/C=C/C#N)cc(C)c1Nc1ccnc(Nc2ccc(C#N)cc2)n1 [RILPIVIRINE] | 3.1

System: Human immunodeficiency virus 1
Assay: Antiviral activity against efavirenz resistant R5-tropic HIV1 subtype C VI829 expressing reverse transcriptase L100I-K103N mutant infected in human TZM-bl cells assessed as viral inhibition pre-incubated for 30 mins prior to infection measured after 48 hrs by luciferase assay
Type: functional, organism-based
Conditions: Human immunodeficiency virus 1, VI829, TZM-bl
In short: as §1

Row | SMILES | EC50 [nM]
84 | Cc1cc(C)c(Nc2ccnc(Nc3ccc(C#N)cc3)n2)c(C)c1 [DAPIVIRINE] | > 1000
85 | Cc1cc(/C=C/C#N)cc(F)c1Nc1ccc(F)c(Nc2ccc(C#N)cc2)n1 | 272
86 | Cc1cc(/C=C/C#N)cc(C)c1Nc1ccc(F)c(Nc2ccc(C#N)cc2)n1 | 540
87 | Cc1cc(/C=C/C#N)cc(C)c1Nc1cccc(Nc2ccc(C#N)cc2)n1 (mixture of isomers) | > 1000
88 | Cc1cc(/C=C/C#N)cc(F)c1Nc1cccc(Nc2ccc(C#N)cc2)n1 (mixture of isomers) | 1100
89 | Cc1cc(C)c(Nc2ccc(F)c(Nc3ccc(C#N)cc3)n2)c(C)c1 | > 10000
90 | Cc1cc(C#N)cc(C)c1Nc1ccc(F)c(Nc2ccc(C#N)cc2)n1 | > 10000
91 | Cc1cc(/C=C/C#N)cc(C)c1Nc1ccnc(Nc2ccc(C#N)cc2)n1 [RILPIVIRINE] | 3.6
92 | Cc1cc(C#N)cc(C)c1Nc1cccc(Nc2ccc(C#N)cc2)n1 | 6600

From ChEMBL document CHEMBL3785072, “2,6-Di(arylamino)-3-fluoropyridine Derivatives as HIV Non-Nucleoside Reverse Transcriptase Inhibitors” (J Med Chem, 2016)
